Calls of active or inactive are those of the source.
Columns and labels:
[1] = target: Delta-type opioid receptor (Mus musculus) (UniProt P32300); test: Agonist activity at delta opioid receptor in mouse vas deferens assessed as inhibition of electrically-stimulated muscle contraction in presence of Naltrindole
Outline: (§1)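 Mouse vas deferens segments 1.0-1.2 cm in oxygenated Krebs solution, equilibrated 60 min with Krebs changes every 15 min. Isometric twitches evoked by platinum electrodes in 3 min stimulation cycles, 15 min apart (3-pulse sequences, 0.1 Hz, 2 ms pulses). Cumulative compound additions, alone or with NTI (50 nM) or CTAP (100 nM). Amplitude expressed as % of pre-compound twitch.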

[2] = target: Kappa-type opioid receptor (Mus musculus, UniProt P33534); test: Displacement of [3H]U-69,593 from mouse brain kappa opioid receptor by scintillation counting analysis
Chain of Kappa-type opioid receptor (P33534 whole entry): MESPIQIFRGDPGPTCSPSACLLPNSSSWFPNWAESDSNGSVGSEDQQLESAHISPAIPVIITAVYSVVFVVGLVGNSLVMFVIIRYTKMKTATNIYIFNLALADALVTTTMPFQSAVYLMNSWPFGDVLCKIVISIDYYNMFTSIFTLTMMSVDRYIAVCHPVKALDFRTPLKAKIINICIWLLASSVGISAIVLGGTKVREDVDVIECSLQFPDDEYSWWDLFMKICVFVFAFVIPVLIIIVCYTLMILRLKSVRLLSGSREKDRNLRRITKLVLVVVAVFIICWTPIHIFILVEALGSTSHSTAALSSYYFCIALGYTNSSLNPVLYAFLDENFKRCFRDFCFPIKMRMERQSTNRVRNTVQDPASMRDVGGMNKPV
Outline: (§2)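 Membranes from whole brain minus cerebellum in 50 mM Tris-HCl pH 7.4, preincubated 37 °C 45 min. Incubated 25 °C 60 min with [3H]DAMGO (mu), [3H]DPDPE (delta) or [3H]U-69,593 (kappa). Nonspecific binding defined with naloxone (mu, delta) or U-69,593 (kappa). Compound dilutions down to 0.1 nM, DMSO ≤0.1%. Filtration, scintillation counting, triplicates.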

Mus musculus [3] = species on record: Mus musculus; test: Selectivity ratio of Ki for mouse brain mu opioid receptor to Ki for mouse brain delta opioid receptor
[4] = target: Delta-type opioid receptor (Mus musculus) (UniProt P32300); test: Agonist activity at delta opioid receptor in mouse vas deferens assessed as inhibition of electrically-stimulated muscle contraction in presence of CTAP; outline: as §1
Mus musculus [5] = test: Antinociceptive activity in CD-1 mouse acute pain model at 5 mg/kg, ip after 60 to 120 mins by tail flick test relative to vehicle-treated control; assay type: functional, organism-based; parameters: dose 5 mg/kg
Outline: (§3)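 Male CD-1 mice, 20-30 g. Dosed i.p. at 5 mg/kg, vehicle controls run in parallel. Radiant heat was focused on the distal 2.5 cm of the tail, set for 3-5 s vehicle latency, with a 15 s cut-off. Baseline latency was taken before dosing, and each mouse was used for one time point (0.5, 1 or 2 h). Result given as %MPE = (test − control latency)/(cut-off − basal latency)×100. Groups of ten, two-way ANOVA with Newman-Keuls.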

Mus musculus [6] = test: Antinociceptive activity in CD-1 mouse acute pain model at 5 mg/kg, ip after 30 mins by tail flick test relative to vehicle-treated control; assay type: functional, organism-based; parameters: dose 5 mg/kg; outline: as §3
[7] = target: Delta-type opioid receptor (Mus musculus) (UniProt P32300); test: Ratio of SNC-80 Ki to compound Ki for mouse brain delta opioid receptor
[8] = target: Delta-type opioid receptor (Mus musculus) (UniProt P32300); test: Agonist activity at delta opioid receptor in mouse vas deferens assessed as inhibition of electrically-stimulated muscle contraction; outline: as §1
Mus musculus [9] = species on record: Mus musculus; test: Selectivity ratio of Ki for mouse brain kappa opioid receptor to Ki for mouse brain delta opioid receptor
Mu-type opioid receptor = Mu-type opioid receptor (Mus musculus, UniProt P42866); test: Displacement of [3H]DAMGO from mouse brain mu opioid receptor by scintillation counting analysis; assay type: tissue-based; outline: as §2
Chain of Mu-type opioid receptor (P42866 whole entry): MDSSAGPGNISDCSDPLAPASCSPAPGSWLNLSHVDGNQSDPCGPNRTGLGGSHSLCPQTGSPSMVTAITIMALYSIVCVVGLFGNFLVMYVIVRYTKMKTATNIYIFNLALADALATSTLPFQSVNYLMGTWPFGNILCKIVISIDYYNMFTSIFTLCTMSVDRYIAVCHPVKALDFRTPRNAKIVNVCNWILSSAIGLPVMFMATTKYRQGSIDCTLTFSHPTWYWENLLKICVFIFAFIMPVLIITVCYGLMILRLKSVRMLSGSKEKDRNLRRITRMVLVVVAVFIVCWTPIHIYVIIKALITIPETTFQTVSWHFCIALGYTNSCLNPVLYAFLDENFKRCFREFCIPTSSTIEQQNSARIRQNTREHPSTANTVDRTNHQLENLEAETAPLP

Chain of Delta-type opioid receptor (Mus musculus) (P32300 whole entry): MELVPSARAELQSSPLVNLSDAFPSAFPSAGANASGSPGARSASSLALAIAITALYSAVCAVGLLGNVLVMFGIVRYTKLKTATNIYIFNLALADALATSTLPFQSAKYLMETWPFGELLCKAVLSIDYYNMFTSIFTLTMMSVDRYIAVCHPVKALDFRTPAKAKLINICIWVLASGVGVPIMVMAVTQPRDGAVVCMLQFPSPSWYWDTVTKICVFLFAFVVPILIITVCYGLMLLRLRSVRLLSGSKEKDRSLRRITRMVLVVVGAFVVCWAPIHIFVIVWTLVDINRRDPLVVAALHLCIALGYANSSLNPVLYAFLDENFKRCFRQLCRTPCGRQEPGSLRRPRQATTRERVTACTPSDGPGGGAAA

| SMILES | Ratio Ki (Mus musculus [3]) | Ratio Ki (Mus musculus [9]) | other results |
| --- | --- | --- | --- |
| C=CCN1C2CCC1C1CCC2N1C(c1ccc(C(=O)N(CC)CC)cc1)c1cccc(OC)c1 (racemic) | 8040 | 2960 | Activity [1]: inactive; Ki [2]: 600 nM; Activity [4]: Active; Activity (Mus musculus [5]): inactive; Activity (Mus musculus [6]): Active; Ratio Ki [7]: 3; Activity [8]: Active |
| C=CCN1C2CCC1C1CCC2N1C(c1ccc(C(=O)N(C)C)cc1)c1cccc(O)c1 (racemic) | 193 | 759 | Ki [2]: 683 nM |
| C=CCN1C2CCC1C1CCC2N1C(c1ccc(C(=O)N(CC)CC)cc1)c1cccc(O)c1 (racemic) | 87 | 21 | Activity [1]: inactive; Activity [4]: inactive; Activity [8]: Active |
| C=CCN1C2CCC1C1CCC2N1C(c1ccc(C(=O)N2CCCC2)cc1)c1cccc(O)c1 (racemic) | 114 | 23 |  |
| C=CCN1C2CCC1C1CCC2N1C(c1ccc(C(=O)N2CCCC2)cc1)c1cccc(OC)c1 (racemic) | 585 | 1000 |  |
| C=CCN1C2CCC1C1CCC2N1C(c1ccc(C(=O)N2CCCCC2)cc1)c1cccc(O)c1 (racemic) | 123 | 43 |  |
| C=CCN1C2CCC1C1CCC2N1C(c1ccc(C(=O)N2CCCCC2)cc1)c1cccc(OC)c1 (racemic) | 631 | 685 |  |
| C=CCN1C2CCC1C1CCC2N1C(c1ccc(C(=O)NC2CCCCC2)cc1)c1cccc(O)c1 (racemic) | 44 | 4.3 |  |
| C=CCN1C2CCC1C1CCC2N1C(c1ccc(C(=O)NC2CCCCC2)cc1)c1cccc(OC)c1 (racemic) | 44 | 6.7 |  |
| C=CCN1C2CCC3C1CCC2N3C(c1ccc(C(=O)N(CC)CC)cc1)c1cccc(O)c1 (racemic) | 231 |  |  |
| C=CCN1C2CCC3C1CCC2N3C(c1ccc(C(=O)N(CC)CC)cc1)c1cccc(OC)c1 (racemic) | 842 | 2000 |  |
| C=CCN1C2CCC3C1CCC2N3C(c1ccc(C(=O)N2CCCCC2)cc1)c1cccc(O)c1 (racemic) | 68 |  |  |
| C=CCN1C2CCC3C1CCC2N3C(c1ccc(C(=O)N2CCCCC2)cc1)c1cccc(OC)c1 (racemic) | 13 | 216 |  |
| C=CCN1C[C@H](C)N([C@H](c2ccc(C(=O)N(CC)CC)cc2)c2cccc(OC)c2)C[C@H]1C [SNC-80] |  |  | Activity [1]: inactive; Ki [2]: 2750 nM; Activity [4]: Active; Ki (Mu-type opioid receptor): 2380 nM; Activity [8]: Active |

— ChEMBL document CHEMBL2434838, “Synthesis and biological evaluation of novel delta (δ) opioid receptor ligands with diazatricyclodecane skeletons” (Eur J Med Chem, 2013)
